Bioassay records (PubChem)
RORA inh: inhibitors of orphan receptor RORA, primary screen, cell-based, luminescence; Nuclear receptor ROR-alpha (Homo sapiens), P35398; CHO-K1 Gal4-RORA LBD luciferase reporter; inhibition, % at 10 µM; 65,000 compounds, 0.43% hits; AID 561, 2006;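 active = inhibition above the mean of all tested compounds plus 3 SD, cut at about 52% in these data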
Target sequence (P35398 whole entry, looked up, the tested form may be a part): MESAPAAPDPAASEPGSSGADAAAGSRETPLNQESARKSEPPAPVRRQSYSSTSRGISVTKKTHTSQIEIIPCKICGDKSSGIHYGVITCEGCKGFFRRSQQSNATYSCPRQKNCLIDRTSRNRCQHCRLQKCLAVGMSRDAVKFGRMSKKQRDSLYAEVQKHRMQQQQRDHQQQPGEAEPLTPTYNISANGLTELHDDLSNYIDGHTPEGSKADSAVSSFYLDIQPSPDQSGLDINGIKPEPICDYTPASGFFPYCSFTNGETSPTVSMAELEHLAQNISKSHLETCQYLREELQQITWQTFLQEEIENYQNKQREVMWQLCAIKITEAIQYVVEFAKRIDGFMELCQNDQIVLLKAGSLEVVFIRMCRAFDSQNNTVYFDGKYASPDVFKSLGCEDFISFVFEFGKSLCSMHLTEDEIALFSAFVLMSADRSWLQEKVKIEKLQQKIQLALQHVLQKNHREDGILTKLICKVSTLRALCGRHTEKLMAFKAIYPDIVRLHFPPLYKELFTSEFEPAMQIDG
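Test system: CHO-K1 cells with Gal4-hRORA LBD fusion and pG5-luc reporter | Timing: 20 h compound treatment, 37 °C | Detection: Luminescence from basal luciferase reporter expression | Read-out basis: % inhibition of basal luciferase versus +RORA/-RORA DMSO controls | Repeats: One measurement per compound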
Hits are given with their value; . = inactive. Many of the other results were omitted from the sample, so hits are more common in it than they were.

SMILES | RORA inh
CCOc1ccccc1C(=O)Nc1ccc(-c2nnc(-c3ccc(C)cc3)o2)cc1 | .
c1ccc(CCc2nc(-c3ccccn3)no2)cc1 | .
CCN(CC)S(=O)(=O)c1ccc(NC(=O)c2ccccn2)cc1 | .
C(=N\n1cnnc1)/c1ccc(OC2CSC2)cc1 | .
O=C1CCC/C1=c1\s/c(=C\c2cccnc2)c(=O)n1-c1ccccc1 | .
c1ccn2c(CNc3ncnc4sccc34)nnc2c1 | .
COc1ccc(S(=O)(=O)N(CC(=O)Nc2cc(C)on2)Cc2ccccc2)cc1 | .
Oc1ccc(-c2nnc(SCC3CCCCC3)o2)cc1 | .
Cc1ccccc1NC(=O)N1CCCC(c2nc(-c3ccc(C(C)C)cc3)no2)C1 (stereo not drawn) | 54
Cn1c(SCc2ccc(C#N)cc2Cl)nc2ccccc21 | .
O=C1C(=O)N(CCCN2CCOCC2)C(c2ccccn2)/C1=C(\O)c1ccc2c(c1)OCCO2 (stereo not drawn) | .
O=C(Nc1ccccc1C(=O)N1CCOCC1)c1ccncc1 | .
CCOc1ccccc1Nc1ncnc2ccccc12 | .
CN(C)CCCN1C(=O)C(O)=C(C(=O)c2cccs2)C1c1ccccn1 (stereo not drawn) | .
Cc1nc(NC(=O)C2CC3CCCC(C2)C3=O)sc1C (stereo not drawn) | .
CCN(C1CCCCC1)S(=O)(=O)c1ccc(S(=O)(=O)NCc2ccncc2)cc1 | 69
CC(=O)N1CCc2cc(S(=O)(=O)NC3CCCc4ccccc43)ccc21 (stereo not drawn) | .
Clc1ccc(OCc2nnc(-c3ccccc3Br)o2)c(Cl)c1 | .
COc1ccc(OC)c(N/C(C)=C/C(=O)c2ccc(C)o2)c1 | .
c1ccc(CNc2ncnc3ccccc23)cc1 | 56.3
O=C(C1CCCN(S(=O)(=O)c2cccs2)C1)N1CCN(C2CCCCC2)CC1 (stereo not drawn) | .
CCC(=O)N1CCc2cc(S(=O)(=O)N3CCc4ccccc4C3)ccc21 | .
O=C(Nc1ccc(N2CCOCC2)cc1)c1cnsn1 | 69
CCC(=O)Nc1ccc(C(=O)Nc2ccc3c(c2)OCO3)cc1 | .
Cc1oc(-c2cccc(Cl)c2)nc1CN1CCC(C(=O)NCCCN2CCCC2=O)CC1 | .
SMILES | RORA inh
Cc1csc(NC(=O)CSc2nnc(-c3ccoc3C)o2)n1 | .
CCCCn1c(SCC(=O)N2CCN(c3ccccc3)CC2)nc2ccsc2c1=O | .
CCCCN(CCCC)S(=O)(=O)c1ccc(C(=O)Nc2nnc(CSC)o2)cc1 | 61
Cc1ccnc(NC(=O)Nc2ccc(F)cc2)c1 | .
C=CCSc1nncn1/N=C/c1ccc(OC)cc1 | .
CCN(CC)C(=O)COc1ccc(-c2ccccc2)cc1 | .
Cn1nc(C(C)(C)C)cc1C(=O)NCc1ccc(N2CCCC2=O)cc1 | 86
CCC(C)C(NC(=O)OC(C)(C)C)C(=O)NC(C(=O)N1CCCC1C(N)=O)C(C)CC (stereo not drawn) | .
O=P(O)(O)c1ccccc1OCc1ccccc1 | .
O=C(Nc1ccc(Cl)cc1)c1ccc2c(c1)OCO2 | .
O=C(CSc1nccc2ccccc12)N1CCN(Cc2ccc3c(c2)OCO3)CC1 | .
CCCCn1c(SCC(=O)NCc2ccco2)nnc1-c1ccoc1C | .
CCC(=O)Nc1c(OC(=O)CC)ccc2c(C)cc(=O)oc12 | .
O=C(c1cccnc1)N1CCN(C(=O)c2cccs2)CC1 | .
O=C(O)c1cccc(N2CCCC2)c1 | .
O=C(O)[C@H](Cc1ccccc1)NC(=O)N1CCOCC1 | .
COc1ccc(OC)c2sc(NC(=O)c3ccc(S(=O)(=O)N(C)C)cc3)nc12 | .
c1ccc2c(c1)CCN(c1ncnc3c1[nH]c1ccccc13)C2 | 89
c1cncc(-c2nn3c(-c4ccncc4)nnc3s2)c1 | .
Cn1c(-n2c(CCN3C(=O)c4ccccc4C3=O)nc3ccccc3c2=O)nc2ccccc21 | .
CCn1nnc(-c2ccccc2NC(=O)C(F)(F)F)n1 | .
CCOc1ccc(C(=O)N2CCCC2C(=O)O)cc1 (stereo not drawn) | .
COc1ccc(OC)c(-n2nnnc2SCC(=O)Nc2ccc(C(=O)N3CCCCC3)cc2)c1 | .
O=C(C1CCC(=O)N1Cc1ccccc1Cl)N1CCN(c2cccc(Cl)c2)CC1 (stereo not drawn) | .
Cc1ccc2nc(C(F)(F)F)c(C#N)c(N)c2c1 | 57.2
SMILES | RORA inh
CSCC[C@H](NC(=O)OC(C)(C)C)C(=O)N1CCC(C(=O)N[C@H](C(=O)O)C(C)C)CC1 | .
Cc1cc(C)n2nc(SCC(=O)NCc3ccco3)nc2n1 | .
CCCCCOC(=O)c1[nH]c2c(c1C)C(=O)CC(c1ccco1)C2 (stereo not drawn) | 54
CC(=O)N1CCc2cc(S(=O)(=O)NCCC3=CCCCC3)ccc21 | 57
CC(C)C1N=C2c3ccccc3N=C(SCC#N)N2C1=O (stereo not drawn) | .
CCc1cc2c3c(c(=O)oc2cc1O)CCCC3 | .
COc1ccc(C(=O)Nc2cc(C)on2)cc1 | .
CCOC(=O)N1CCN(C2=NC3(CCCCC3)C(C#N)C(=O)N2)CC1 (stereo not drawn) | .
Cc1nc2ccc(S(=O)(=O)NCC(=O)N3CCc4ccccc4C3)cc2s1 | .
O=C(NC1CCCCC1)C1CCN(S(=O)(=O)N2CCOCC2)CC1 | .
CC(C)(C)c1ccc(-c2nnc(SCC(=O)O)n2N)cc1 | .
CCOc1ccc(NC(=O)C2CC(=O)N(C(C)C)C2)cc1 (stereo not drawn) | .
CCc1ccc(-c2nc(CN3CCCC(C(=O)NCCc4ccc(OC)c(OC)c4)C3)c(C)o2)cc1 (stereo not drawn) | .
CN1CCN(C(=O)CN(c2cccc(Cl)c2)S(=O)(=O)c2ccccc2)CC1 | .
CCN(CC)c1ccc(-c2nc3cnccc3n2C)cc1 | .
COCc1nc(-c2ccc(-c3ccc(OC)cc3)nc2OC)no1 | .
CCCCOc1ncnc2c1[nH]c1ccc(F)cc12 | 70.4
N#CC1C(=O)NC(N2CCN(c3ccccc3)CC2)=NC12CCCCC2 (stereo not drawn) | .
COC(=O)CCC(=O)N1CCc2cc(S(=O)(=O)N3CCc4ccccc43)ccc21 | .
CCOC(=O)c1c(C)[nH]c(C(=O)C(C)OC(=O)c2cccc(OCc3c(C)noc3C)c2)c1C (stereo not drawn) | 56
COc1ccc(CNC(=O)CCCCCn2c(SCC#N)nc3cc4c(cc3c2=O)OCO4)cc1 | .
CC(C)(C)NC(=O)CSc1n[nH]c(=O)n1-c1ccccc1 | .
COc1ccc(N2C(=O)CSC2c2ccc3c(c2)OCO3)c(OC)c1 (stereo not drawn) | .
O=C(CN(Cc1ccco1)C(=O)CNS(=O)(=O)c1ccc(Cl)cc1)NCc1ccc(F)cc1 | .
Cc1cc(C(=O)Nc2c(F)cc(F)cc2Br)c(C)o1 | .
SMILES | RORA inh
Cc1cc(NO)nc(-c2ccc(Br)cc2)n1 | .
COc1ccc(-n2c(SCCC(=O)O)nnc2-c2ccncc2)cc1 | .
CC(C)CCNC(=O)NC(=O)COc1ccccc1C#N | .
Cc1cc(NC(=O)COc2cccc3cccnc23)no1 | .
N#CC(C#N)=c1ccc2c(c1)NC1(CCCCC1)N=2 | 58
CCc1nn2cc(-c3ccccc3)nc2s1 | 66
CNc1oc(-c2ccc(Cl)cc2)nc1C#N | .
CC(=O)OC1c2ccccc2C(=O)N1Cc1ccccc1Cl (stereo not drawn) | .
CCOc1ccc(S(=O)(=O)N2CCN(Cc3ccccc3)CC2)c2cccnc12 | .
CN(C)S(=O)(=O)c1ccc(NC(=O)c2ccccn2)cc1 | .
O=C(c1ccc(Cl)cc1)N1CCCCC(Sc2nnc(-c3ccc4c(c3)OCO4)o2)C1=O (stereo not drawn) | 76
CCOC(=O)C1=C(C)Nc2nc(SCC)[nH]c(=O)c2C1c1ccncc1 (stereo not drawn) | .
Cc1ccc2nc(Nc3ccc4[nH]c(=O)[nH]c4c3)c(-n3nc(C)cc3C)nc2c1 | .
CC1(C)CC(=O)C(/C=N/c2ncccc2C(=O)O)=C(O)C1 | .
COc1ccc(CNc2cc(C)nc3ncnn23)c(OC)c1 | 67.0
